Test results as given in ChEMBL document CHEMBL4400513, “Aurone derivatives as promising antibacterial agents against resistant Gram-positive pathogens” (Eur J Med Chem, 2019).
≈ marks a conversion by molar mass, not a printed value. Calls of active or inactive are those of the source. The calls are words filed in the database; no cut-off is given here.

What was measured:
Clostridioides difficile = assay: Antimicrobial activity against Clostridium difficile after 18 to 24 hrs in anaerobic condition by two-fold serial dilutions method; assay type: functional
How it was run: (§1)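 Precultures in BHI broth at 37 °C in an anaerobic cabinet, grown to log phase (OD600 ~0.6), then seeded at ~10^5 bacteria/mL. Two-fold dilutions from 0 to 500 µM, 0.2% DMSO final as control. Plates incubated anaerobically at 37 °C for 18–24 h, OD600 read; MIC = lowest concentration giving no visible growth; independent triplicate.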

Clostridium perfringens [1] = assay: Antimicrobial activity against Clostridium perfringens after 24 to 72 hrs in anaerobic condition by two-fold serial dilutions method; assay type: functional
How it was run: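 C. perfringens grown in BHI at 37 °C anaerobically and brought to log phase (OD600 ~0.6). About 10^5 bacteria/mL with two-fold serial dilutions 0–500 µM, DMSO 0.2% final as control. Incubated 24 h at 37 °C in anaerobic cabinet; OD600 read; MIC = lowest concentration with no visible growth. Independent triplicate.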

[2] = test system: Streptococcus thermophilus; assay: Antimicrobial activity against Streptococcus thermophilus after 18 to 24 hrs in anaerobic condition by two-fold serial dilutions method; assay type: functional; how it was run: as §1
[3] = test system: Bacteroides thetaiotaomicron; assay: Antimicrobial activity against Bacteroides thetaiotaomicron after 18 to 24 hrs in anaerobic condition by two-fold serial dilutions method; assay type: functional; how it was run: as §1
Citrobacter farmeri [4] = assay: Antimicrobial activity against Citrobacter farmeri after 18 to 24 hrs in aerobic condition by two-fold serial dilutions method; assay type: functional
How it was run: (§2)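 Colonies grown overnight (~16 h) in Mueller-Hinton broth at 37 °C, 200 rpm, diluted 1/100 and grown to log phase (OD600 ~0.6), then diluted to ~10^5 bacteria/mL. Exposed to 0 to 500 µM in 1:2 series (0.2% DMSO final control), aerobic, 37 °C, 18–24 h. OD600 read; MIC = lowest concentration without visible growth; n = 3.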

Citrobacter rodentium = assay: Antimicrobial activity against Citrobacter rodentium after 18 to 24 hrs in aerobic condition by two-fold serial dilutions method; assay type: functional; how it was run: as §2
Escherichia coli [5] = assay: Antimicrobial activity against Escherichia coli MRS after 18 to 24 hrs in aerobic condition by two-fold serial dilutions method; assay type: functional; how it was run: as §2
Salmonella enterica [6] = assay: Antimicrobial activity against Salmonella enterica after 18 to 24 hrs in aerobic condition by two-fold serial dilutions method; assay type: functional; how it was run: as §2
Shigella flexneri [7] = assay: Antimicrobial activity against Shigella flexneri after 18 to 24 hrs in aerobic condition by two-fold serial dilutions method; assay type: functional; how it was run: as §2
Aspergillus niger = assay: Antifungal activity against Aspergillus niger after 48 hrs by two-fold serial dilutions method; assay type: functional
How it was run: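 Two-fold serial dilution MIC, 0 to 500 µM, from 200 mM DMSO stocks; 0.2% DMSO final as vehicle control. Inoculum about 10^5 cells/mL. Organism maintained on potato dextrose agar and in RPMI. Plates incubated 48 h at 35 °C, then OD600 read; MIC taken as lowest concentration with no visible growth; n = 3 independent runs.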

Fusarium graminearum [8] = assay: Antifungal activity against Fusarium graminearum after 2 to 5 days by two-fold serial dilutions method; assay type: functional
How it was run: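 F. graminearum grown on potato dextrose agar and in RPMI medium. Broth microdilution by NCCLS, two-fold serial dilution 0–500 µM, DMSO 0.2% final as vehicle control. Plates kept at room temperature 2 to 5 days, OD600 read; MIC taken as lowest concentration with no visible growth. Independent triplicate.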

Stachybotrys chartarum [9] = assay: Antifungal activity against Stachybotrys chartarum after 2 to 5 days by two-fold serial dilutions method; assay type: functional
How it was run: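 Broth two-fold serial dilution MIC, 0 to 500 µM (1:2 steps), from 200 mM DMSO stocks; 0.2% DMSO final as vehicle control. Inoculum about 10^5 cells/mL. Strains maintained on potato dextrose agar and in RPMI medium. Plates held at room temperature for 2 to 5 days, OD600 read; MIC = lowest concentration preventing visible growth; independent triplicate.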

BEAS-2B = assay: Cytotoxicity against human BEAS2B cells assessed as reduction in cell viability after 48 hrs by Resazurin dye-based assay; details: for IC50: Homo sapiens, BEAS-2B; for Activity: human, beas-2b
How it was run: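 Normal human lung epithelial (BEAS-2B) and lung fibroblast (IMR-90) cells were grown in DMEM with 10% FCS. Cells were seeded at ~10^4/well, grown to confluence (48–72 h), then exposed to increasing concentrations for 48 h at 37 °C, 5% CO2, with 0.2% DMSO as control. Resazurin was added for 4 h and fluorescence read at 530/590 nm. Viability was normalized to DMSO wells and IC50 calculated.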

Pseudomonas aeruginosa = assay: Bactericidal activity against Pseudomonas aeruginosa in aerobic condition; assay type: functional, organism-based
How it was run: (§3)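 MH broth; log-phase bacteria (OD600 ~0.6) diluted to ~10^5 bacteria/mL and exposed to two-fold serial dilutions (0–500 µM; 0.2% DMSO final as vehicle control) at 37 °C, aerobic, 18–24 h. MIC is the lowest concentration preventing visible growth (OD600). MBC is found by streaking 10 µL from no-growth wells onto agar; the MBC is the concentration where ≤1 colony grew. n = 3.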

Clostridium perfringens [10] = assay: Bactericidal activity against Clostridium perfringens in anaerobic condition; assay type: functional, organism-based
Enterococcus faecalis = assay: Bactericidal activity against Enterococcus faecalis in anaerobic condition; assay type: functional, organism-based
How it was run: (§4)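 From the MIC plates, 10 µL from each well without growth was streaked onto agar suited to the organism and incubated under that organism's growth conditions. Colonies were then counted; MBC = lowest concentration allowing ≤1 colony, i.e. killing 99.9% of bacteria.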

Acinetobacter baumannii [11] = assay: Bactericidal activity against Acinetobacter baumannii in aerobic condition; assay type: functional, organism-based; how it was run: as §4
Acinetobacter baumannii [12] = assay: Bactericidal activity against Acinetobacter baumannii MRS in aerobic condition; assay type: functional, organism-based; how it was run: as §4
[13] = test system: Bacteroides thetaiotaomicron; assay: Bactericidal activity against Bacteroides thetaiotaomicron in anaerobic condition; assay type: functional, organism-based; how it was run: as §4
Citrobacter farmeri [14] = assay: Bactericidal activity against Citrobacter farmeri in aerobic condition; assay type: functional, organism-based; how it was run: as §4
Escherichia coli [15] = assay: Bactericidal activity against Escherichia coli MRS in aerobic condition; assay type: functional, organism-based; how it was run: as §4
Helicobacter pylori = assay: Bactericidal activity against Helicobacter pylori in anaerobic condition; assay type: functional, organism-based; how it was run: as §4
Klebsiella pneumoniae = assay: Bactericidal activity against Klebsiella pneumoniae in aerobic condition; assay type: functional, organism-based; how it was run: as §4
Salmonella enterica [16] = assay: Bactericidal activity against Salmonella enterica in aerobic condition; assay type: functional, organism-based; how it was run: as §3
Shigella flexneri [17] = assay: Bactericidal activity against Shigella flexneri in aerobic condition; assay type: functional, organism-based; how it was run: as §3
Vibrio alginolyticus = assay: Bactericidal activity against Vibrio alginolyticus in aerobic condition; assay type: functional, organism-based; how it was run: as §3
Aspergillus ochraceus = assay: Fungicidal activity against Aspergillus ochraceus; assay type: functional, organism-based
How it was run: (§5)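 Filamentous fungi grown on potato dextrose agar and tested in RPMI medium with two-fold serial dilutions (0–500 µM, 0.2% DMSO final). Plates held at room temperature for 2 to 5 days, then OD600 read; MIC taken as the lowest concentration with no visible growth. The fungicidal endpoint is ≤1 colony after streaking 10 µL of no-growth wells on agar. n = 3.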

Fusarium graminearum [18] = assay: Fungicidal activity against Fusarium graminearum; assay type: functional, organism-based
Fusarium oxysporum = assay: Fungicidal activity against Fusarium oxysporum; assay type: functional, organism-based; how it was run: as §5
Penicillium verrucosum = assay: Fungicidal activity against Penicillium verrucosum; assay type: functional, organism-based; how it was run: as §5
Stachybotrys chartarum [19] = assay: Fungicidal activity against Stachybotrys chartarum; assay type: functional, organism-based; how it was run: as §5

Row | Structure (SMILES) | MIC (Clostridioides difficile) | MIC (Clostridium perfringens [1]) | MIC [2] | MIC [3] | MIC (Citrobacter farmeri [4]) | MIC (Citrobacter rodentium) | MIC (Escherichia coli [5]) | MIC (Salmonella enterica [6]) | MIC (Shigella flexneri [7]) | MIC (Aspergillus niger) | MIC (Fusarium graminearum [8]) | MIC (Stachybotrys chartarum [9]) | IC50 (BEAS-2B) | Activity (BEAS-2B) | Activity (Pseudomonas aeruginosa) | Activity (Clostridium perfringens [10]) | Activity (Enterococcus faecalis) | Activity (Acinetobacter baumannii [11]) | Activity (Acinetobacter baumannii [12]) | Activity [13] | other results
1 | O=C1/C(=C/c2ccccc2)Oc2cc(O)cc(O)c21 | 62.5 µM (≈ 15.9 µg/mL) | 7.8 µM (≈ 1.98 µg/mL) | 31.2 µM (≈ 7.95 µg/mL) | > 500 µM | > 500 µM | > 500 µM | > 500 µM | > 500 µM | > 500 µM | 62.5 µM (≈ 15.9 µg/mL) | 31.2 µM (≈ 7.95 µg/mL) | > 500 µM | 280 µM | Dose-dependent effect | Active | Active | Active | Active | Active | Active | Activity (Citrobacter farmeri [14]): Active; Activity (Escherichia coli [15]): Active; Activity (Helicobacter pylori): Active; Activity (Klebsiella pneumoniae): Active; Activity (Salmonella enterica [16]): Active; Activity (Shigella flexneri [17]): Active; Activity (Vibrio alginolyticus): Active; Activity (Aspergillus ochraceus): Active; Activity (Fusarium graminearum [18]): Active; Activity (Fusarium oxysporum): Active; Activity (Penicillium verrucosum): Active; Activity (Stachybotrys chartarum [19]): Active
2 | COc1cc(/C=C2\Oc3cc(O)cc(O)c3C2=O)ccc1OCc1ccccc1 | 31.2 µM (≈ 12.2 µg/mL) | 31.2 to 62.5 µM (≈ 12.2 to 24.4 µg/mL) | 125 µM (≈ 48.8 µg/mL) | > 500 µM | > 500 µM | > 500 µM | > 500 µM | > 500 µM | > 500 µM | > 500 µM | 500 µM (≈ 195 µg/mL) | > 500 µM | 190 µM | Dose-dependent effect | Active | Active | Active | Active | Active | Active | Activity (Citrobacter farmeri [14]): Active; Activity (Escherichia coli [15]): Active; Activity (Helicobacter pylori): Active; Activity (Klebsiella pneumoniae): Active; Activity (Salmonella enterica [16]): Active; Activity (Shigella flexneri [17]): Active; Activity (Vibrio alginolyticus): Active; Activity (Aspergillus ochraceus): Active; Activity (Fusarium graminearum [18]): Active; Activity (Fusarium oxysporum): Active; Activity (Penicillium verrucosum): Active; Activity (Stachybotrys chartarum [19]): Active
3 | O=C1/C(=C/c2ccc(F)cc2)Oc2cc(O)cc(O)c21 | 62.5 µM (≈ 17 µg/mL) | 31.2 to 62.5 µM (≈ 8.51 to 17 µg/mL) | 31.2 µM (≈ 8.51 µg/mL) | > 500 µM | > 500 µM | > 500 µM | > 500 µM | > 500 µM | > 500 µM | > 500 µM | > 500 µM | > 500 µM | 590 µM | Dose-dependent effect | Active | Active | Active | Active | Active | Active | Activity (Citrobacter farmeri [14]): Active; Activity (Escherichia coli [15]): Active; Activity (Helicobacter pylori): Active; Activity (Klebsiella pneumoniae): Active; Activity (Salmonella enterica [16]): Active; Activity (Shigella flexneri [17]): Active; Activity (Vibrio alginolyticus): Active; Activity (Aspergillus ochraceus): Active; Activity (Fusarium graminearum [18]): Active; Activity (Fusarium oxysporum): Active; Activity (Penicillium verrucosum): Active; Activity (Stachybotrys chartarum [19]): Active
